# Reference: paper PMC9925696 (Neuro-Oncology, 2022)
# “Also recorded” adds a separate entry of the source. Marks after values point to notes of the source that are not given here.
# What was measured:
# Type in all cases: in vivo, human
# [1] = tested on: recurrent/progressive IDH1-mutant (R132) glioma; test: Tumor response by RANO / RANO-LGG, PFS, treatment duration; conditions: for Duration of CR: still on treatment
# Procedure, shortened: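 MRI was performed every 6 weeks. Investigators classed tumors at enrollment as contrast-enhancing (assessed by RANO) or non-enhancing (assessed by RANO-LGG). Longest and orthogonal diameters were measured on the largest FLAIR/T2 slice. Best overall response required a confirmatory scan at least 4 weeks later. ORR counted CR, PR and MR. PFS ran from first dose to progression or death. Dosing was oral twice daily, continued until progression or intolerable toxicity.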
# [2] = DS-1001 concentration in resected tumor tissue, plasma and CSF; conditions: for DS-1001 concentration in resected tumor tissue: free form
# Procedure, shortened: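 Drug levels were measured by validated LC-MS/MS and expressed as the free form. CSF was collected at screening and on cycle 1 day 15 (±3 days). Resected tumor and matched plasma were taken on the day of salvage surgery, after oral twice-daily dosing continued until surgery. Where a patient gave several tumor samples, the range is given. The brain/plasma ratio used the matched plasma sample.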
# Safety evaluation = test: Safety evaluation
# Procedure, shortened: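 Adults (≥20 years) with recurrent/progressive grade 2-4 IDH1-R132 glioma received oral twice-daily dosing in 21-day cycles at 125-1400 mg (six levels). Escalation used a modified continual reassessment method (Bayesian logistic regression, overdose control) with cohorts of 3-6 patients and DLT assessment over the 21-day cycle. TEAEs were recorded up to 28 days after the last dose, graded by CTCAE v4.0 and counted once per patient at worst severity. LVEF was monitored by echocardiography or MUGA.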
# [3] = 12 non-enhancing tumors, RANO-LGG
# [4] = non-enhancing (n = 12), RANO-LGG
# [5] = Patient #003, 500 mg bid, 16.9 h after last dose
# [6] = Patient #006, 700 mg bid, 7.2 h after last dose
smiles,measurement,setting,value
Cc1cn(C(=O)c2c(-c3c(Cl)cc(Cl)cc3Cl)noc2C(C)(C)F)c2cccc(/C=C/C(=O)O)c12 [DS-1001],Response by 1p/19q codeletion status,[1]; 1p/19q-codeleted vs non-codeleted,Measurable response was observed in both 1p/19q-codeleted and non-codeleted cases
same,Number of MRs,[1]; [3],3
same,Number of PRs,[1]; [3],1
same,Number of CRs,"[1]; 35 enhancing tumors, RANO",2
same,Number of PRs,"[1]; 35 enhancing tumors, RANO",4
same,Median response duration,[1]; both lesion types,has not been reached
same,Doses at which responses were observed,[1]; data limited,≥ 125 mg bid
same,Confirmed best overall response: complete response,"[1]; enhancing (n = 35), RANO",2 (5.7) n (%)
same,Confirmed best overall response: partial response,"[1]; enhancing (n = 35), RANO",4 (11.4) n (%)
same,Confirmed best overall response: progressive disease,"[1]; enhancing (n = 35), RANO",17 (48.6) n (%)
same,Confirmed best overall response: stable disease,"[1]; enhancing (n = 35), RANO",11 (31.4) n (%)
same,Objective response rate,"[1]; enhancing (n = 35), RANO",6 (17.1) n (%)
same,Confirmed best overall response: not evaluated,"[1]; enhancing (n = 35), treatment discontinued before first response assessment",1 (2.9)^b n (%)
same,Median progression-free survival,"[1]; enhancing glioma cohort, all doses, 95% CI 6.1 to 17.7 weeks",10.4 weeks
same,Median progression-free survival,"[1]; enhancing glioma cohort, 95% CI 6.1 to 17.7 months (abstract)",10.4 months
same,Patients with tumor measurements decreased from baseline,"[1]; enhancing tumors, 15 of 35",42.9%
same,Objective response rate,"[1]; enhancing tumors, RANO",17.1%
same,Confirmed best overall response: not evaluated,[1]; non-enhancing (n = 12),0 (0.0) n (%)
same,Confirmed best overall response: complete response,[1]; [4],0 (0.0) n (%)
same,Confirmed best overall response: minor response,[1]; [4],3 (25.0) n (%)
same,Confirmed best overall response: partial response,[1]; [4],1 (8.3) n (%)
same,Confirmed best overall response: progressive disease,[1]; [4],0 (0.0) n (%)
same,Confirmed best overall response: stable disease,[1]; [4],8 (66.7) n (%)
same,Objective response rate,[1]; [4],4 (33.3) n (%)
same,Median progression-free survival,"[1]; non-enhancing glioma cohort, 95% CI 24.1 to not reached",not reached
same,Patients with tumor measurements decreased from baseline,"[1]; non-enhancing tumors, 11 of 12",91.7%
same,Objective response rate,"[1]; non-enhancing tumors, RANO-LGG",33.3%
same,Duration of CR,[1]; patient with IDH1-mutant anaplastic oligodendroglioma,approximately 95 weeks
same,Duration of CR,"[1]; patient with astrocytoma (IDH-mutant, grade 4)",approximately 174 weeks
same,Brain/plasma concentration ratio,[2]; [5],0.77
same,DS-1001 concentration in resected tumor tissue,[2]; [5],5720 ng/g tissue
same,Brain/plasma concentration ratio,"[2]; Patient #004, 500 mg bid, 4.1, 4.2 h after last dose",0.19
same,Brain/plasma concentration ratio,[2]; [6],0.58
same,DS-1001 concentration in resected tumor tissue,[2]; [6],6130 ng/g tissue
same,DS-1001 in CSF,[2]; day 15 of cycle 1,appeared in CSF
same,Brain / tumor distribution of DS-1001,"[2]; resected tumor samples, salvage surgery",favorable brain distribution; also recorded: a high drug concentration was detected in all resected tumor samples
same,Patients with at least 1 AE of any grade or causality,Safety evaluation; 45 of 47,95.7%
same,Tolerability / safety profile,Safety evaluation; 125-1400 mg bid oral,well tolerated; also recorded: favorable safety profile
same,Maximum tolerated dose (MTD),"Safety evaluation; 125-1400 mg bid oral, highest dose level 1400 mg bid",not reached
same,"Alanine aminotransferase increased, all grades",Safety evaluation; N = 47,4 (8.5) n (%)
same,"Alanine aminotransferase increased, grade 3",Safety evaluation; N = 47,3 (6.4) n (%)
same,"All AEs, grade 3",Safety evaluation; N = 47,20 (42.6) n (%)
same,"Alopecia, all grades",Safety evaluation; N = 47,13 (27.7) n (%)
same,"Alopecia, grade 3",Safety evaluation; N = 47,0 n (%)
same,"Arthralgia, all grades",Safety evaluation; N = 47,13 (27.7) n (%)
same,"Arthralgia, grade 3",Safety evaluation; N = 47,1 (2.1) n (%)
same,"Aspartate aminotransferase increased, all grades",Safety evaluation; N = 47,3 (6.4) n (%)
same,"Aspartate aminotransferase increased, grade 3",Safety evaluation; N = 47,2 (4.3) n (%)
same,"Back pain, all grades",Safety evaluation; N = 47,10 (21.3) n (%)
same,"Back pain, grade 3",Safety evaluation; N = 47,0 n (%)
same,"Decreased appetite, all grades",Safety evaluation; N = 47,5 (10.6) n (%)
same,"Decreased appetite, grade 3",Safety evaluation; N = 47,0 n (%)
same,"Diarrhea, all grades",Safety evaluation; N = 47,22 (46.8) n (%)
same,"Diarrhea, grade 3",Safety evaluation; N = 47,2 (4.3) n (%)
same,Dose interruption due to arthralgia,Safety evaluation; N = 47,10.6%
same,Dose interruption due to neutrophil count decreased,Safety evaluation; N = 47,12.8%
same,Dose reduction associated with alanine aminotransferase increased,Safety evaluation; N = 47,4.3%
same,Dose reduction associated with arthralgia,Safety evaluation; N = 47,10.6%
same,Dose reduction associated with back pain,Safety evaluation; N = 47,6.4%
same,Dose reduction associated with neck pain,Safety evaluation; N = 47,2.1%
